Experimental data: ChEMBL document CHEMBL4385654, “Inhibitory effects of N-(acryloyl)benzamide derivatives on tyrosinase and melanogenesis” (Bioorg Med Chem, 2019)
Calls of active or inactive are those of the source. The calls are words filed in the database; no cut-off is given here.

Experiments:
[1] = Antioxidant activity assessed as DPPH-radical scavenging activity at 1 mM incubated for 30 mins under dark condition by microplate reader based assay relative to control; assay type: functional
Method in brief: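 20 µL of 10 mM DMSO stock mixed with 180 µL of 0.2 mM DPPH in methanol (stated test level 1 mM). L-ascorbic acid served as the positive control. Kept 30 min in the dark, then absorbance read at 517 nm. Scavenging % = 100×(Ac−As)/Ac against the untreated control. Three independent experiments, mean ± SD.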

[2] = species on record: Mus musculus; test: Inhibition of tyrosinase in alpha-MSH-stimulated mouse B16F10 cells at 25 uM incubated for 24 hrs by microplate reader based assay
Method in brief: (§1)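 B16F10 cells were seeded at 5x10^4 per well and cultured 24 h, then given 1 µM α-MSH plus agent (0–25 µM; kojic acid 25 µM; arbutin 400 µM) for 24 h. Cells were PBS-washed and lysed in 1% Triton X-100, 0.1 mM PMSF, 50 mM phosphate pH 6.8. Lysate was frozen at −80 °C, then centrifuged. 80 µL supernatant was mixed with 20 µL 10 mM L-DOPA, held 30 min at 37 °C, and OD500 read. Triplicate runs.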

[3] = species on record: Mus musculus; test: Inhibition of tyrosinase in alpha-MSH-stimulated mouse B16F10 cells assessed as reduction in melanin levels at 25 uM incubated for 24 hrs by microplate reader based assay relative to control
Method in brief: (§2)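 B16F10 cells were seeded at 5x10^4 per well and cultured 24 h at 37 °C, 5% CO2. They were then co-treated with 1 µM α-MSH and test agent (0, 5, 10 or 25 µM) for 24 h, with kojic acid at 25 µM alongside. After two PBS washes, melanin was dissolved in 200 µL 1 M NaOH for 1 h and OD405 read. Triplicate runs.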

[4] = species on record: Mus musculus; test: Inhibition of tyrosinase in alpha-MSH-stimulated mouse B16F10 cells assessed as reduction in melanin levels at 10 uM incubated for 24 hrs by microplate reader based assay relative to control; method in brief: as §2
[5] = tested on: B16-F10; test: Cytotoxicity in mouse B16F10 cells assessed as reduction in cell viability up to 25 uM incubated for 24 hrs by WST-8 assay; assay type: cell-based; conditions: b16-f10, 24 h
Method in brief: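 B16F10 murine melanoma cells were grown in DMEM with 10% FBS, penicillin and streptomycin at 37 °C and 5% CO2, seeded at 5x10^4 per well and cultured 24 h. They were then dosed at 0, 5, 10 or 25 for 24 h. WST-8 reagent was added, and OD450 was read. Viability is given as % of untreated cells; triplicate runs.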

[6] = species on record: Mus musculus; test: Inhibition of tyrosinase in alpha-MSH-stimulated mouse B16F10 cells assessed as reduction in melanin levels at 5 uM incubated for 24 hrs by microplate reader based assay relative to control; method in brief: as §2
[7] = species on record: Mus musculus; test: Inhibition of tyrosinase in alpha-MSH-stimulated mouse B16F10 cells at 400 uM incubated for 24 hrs by microplate reader based assay; method in brief: as §1

O=C(/C=C/c1ccc(O)c(Br)c1)NC(=O)c1ccccc1
inhibition [1]: 17.3%

O=C1O[C@H]([C@@H](O)CO)C(O)=C1O
inhibition [1]: 84.6%

O=c1cc(CO)occ1O
inhibition [2]: 50.3% | inhibition [3]: 39%

COc1cc(/C=C/C(=O)NC(=O)c2ccccc2)cc(OC)c1O
inhibition [1]: 3.76%

O=C(/C=C/c1ccc(O)c(O)c1)NC(=O)c1ccccc1
inhibition [2]: 76.8% | inhibition [4]: 37.6% | Activity [5]: Non-Toxic | inhibition [3]: 61.8% | inhibition [1]: 82.9% | inhibition [6]: 21.6%

O=C(/C=C/c1cc(Br)c(O)c(Br)c1)NC(=O)c1ccccc1
inhibition [1]: inactive

COc1ccc(/C=C/C(=O)NC(=O)c2ccccc2)cc1O
inhibition [2]: 59.7% | inhibition [4]: 31.2% | Activity [5]: Non-Toxic | inhibition [3]: 48% | inhibition [1]: 7.02% | inhibition [6]: 9.06%

O=C(/C=C/c1ccc(O)cc1)NC(=O)c1ccccc1
inhibition [1]: 4.89%

COc1ccc(/C=C/C(=O)NC(=O)c2ccccc2)c(OC)c1
inhibition [1]: 5.76%

COc1ccc(/C=C/C(=O)NC(=O)c2ccccc2)cc1
inhibition [1]: 5.61%

COc1ccc(/C=C/C(=O)NC(=O)c2ccccc2)cc1OC
inhibition [1]: 4.82%

OC[C@H]1O[C@@H](Oc2ccc(O)cc2)[C@H](O)[C@@H](O)[C@@H]1O
inhibition [7]: 41.8%

COc1cc(/C=C/C(=O)NC(=O)c2ccccc2)cc(OC)c1OC
inhibition [1]: 6.9%
